pKi: −log10 of the molar value.
Key:
[1] = target: T1, Membrane-bound transcription factor site-1 protease (Homo sapiens, UniProt Q14703); experiment: Inhibition of human recombinant soluble Kexin isozyme 1
T1 sequence (Q14703 whole entry): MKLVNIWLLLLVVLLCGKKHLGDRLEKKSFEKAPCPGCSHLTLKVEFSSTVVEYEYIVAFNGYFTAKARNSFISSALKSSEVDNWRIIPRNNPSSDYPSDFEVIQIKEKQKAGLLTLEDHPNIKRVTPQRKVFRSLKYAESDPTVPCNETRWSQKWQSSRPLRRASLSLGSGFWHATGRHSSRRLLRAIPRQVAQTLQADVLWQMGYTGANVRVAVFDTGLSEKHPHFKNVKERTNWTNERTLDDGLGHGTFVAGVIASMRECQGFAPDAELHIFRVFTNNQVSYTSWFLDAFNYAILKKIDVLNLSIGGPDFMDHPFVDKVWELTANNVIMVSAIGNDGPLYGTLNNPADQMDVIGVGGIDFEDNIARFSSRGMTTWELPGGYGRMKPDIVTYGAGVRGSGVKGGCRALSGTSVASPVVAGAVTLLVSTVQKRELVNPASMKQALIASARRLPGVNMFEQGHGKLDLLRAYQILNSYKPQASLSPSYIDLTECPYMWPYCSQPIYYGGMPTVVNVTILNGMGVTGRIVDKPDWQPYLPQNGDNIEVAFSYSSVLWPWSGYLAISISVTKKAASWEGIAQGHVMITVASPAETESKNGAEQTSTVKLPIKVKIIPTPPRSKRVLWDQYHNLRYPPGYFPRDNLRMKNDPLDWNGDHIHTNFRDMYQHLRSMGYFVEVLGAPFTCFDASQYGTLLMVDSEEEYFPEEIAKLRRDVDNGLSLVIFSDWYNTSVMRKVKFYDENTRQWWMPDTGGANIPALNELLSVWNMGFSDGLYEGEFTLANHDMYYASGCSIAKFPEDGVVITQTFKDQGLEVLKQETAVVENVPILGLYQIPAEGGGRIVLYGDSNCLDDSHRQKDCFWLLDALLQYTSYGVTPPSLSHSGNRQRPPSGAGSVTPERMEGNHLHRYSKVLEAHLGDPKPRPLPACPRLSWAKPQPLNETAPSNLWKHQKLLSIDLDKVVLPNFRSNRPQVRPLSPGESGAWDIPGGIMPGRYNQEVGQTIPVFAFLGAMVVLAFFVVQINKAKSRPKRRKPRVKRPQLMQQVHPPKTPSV
Summary of the method: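 Recombinant soluble human SKI-1 (activity normalized to 10 pmol Abz-peptide released per µL per h, 37 °C). Only the E-form was tested, at varying concentrations, with quenched fluorogenic Abz-Q-GPC251–263-Tyx substrate in Tris/Mes/2 mM CaCl2 buffer at 37 °C. RFU (ex 320/em 420 nm) were read from 0–6 h and converted to cleavage rates. Ki came from Dixon plots at 0.1, 0.05 and 0.025 mM substrate.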

[2] = Chemical stability assessed as half life of degradation; type: physicochemical
Summary of the method: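 Z-isomer formed by long-wavelength UV irradiation, then its thermal reisomerization to the E-form followed. First-order rate constant (h⁻¹) and Z-isomer half-life (h) derived.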

SMILES	pKi [1]	half-life [2] [h]
O=C(COc1ccccc1/N=N/c1ccccc1OCC(=O)N[C@@H](Cc1ccccc1)C(=O)O)N[C@@H](Cc1ccccc1)C(=O)O	3.65	–
O=C(COc1ccccc1/N=N/c1ccccc1OCC(=O)N[C@@H](Cc1ccccc1)C(=O)N[C@@H](Cc1ccccc1)C(=O)OCc1ccccc1)N[C@@H](Cc1ccccc1)C(=O)N[C@@H](Cc1ccccc1)C(=O)OCc1ccccc1	–	28.9
CC(C)[C@H](NC(=O)COc1ccccc1/N=N/c1ccccc1OCC(=O)N[C@H](C(=O)O)C(C)C)C(=O)O	4.12	–
O=C(COc1ccccc1/N=N/c1ccccc1OCC(=O)N[C@@H](Cc1ccccc1)C(=O)OCc1ccccc1)N[C@@H](Cc1ccccc1)C(=O)OCc1ccccc1	4.93	69.3
CC(C)[C@H](NC(=O)COc1ccccc1/N=N/c1ccccc1OCC(=O)N[C@H](C(=O)OCc1ccccc1)C(C)C)C(=O)OCc1ccccc1	3.90	31.5
O=C(O)CNC(=O)COc1ccccc1/N=N/c1ccccc1OCC(=O)NCC(=O)O	3.58	–
O=C(COc1ccccc1/N=N/c1ccccc1OCC(=O)N[C@@H](Cc1ccccc1)C(=O)N[C@@H](Cc1ccccc1)C(=O)O)N[C@@H](Cc1ccccc1)C(=O)N[C@@H](Cc1ccccc1)C(=O)O	3.85	–
O=C(COc1ccccc1/N=N/c1ccccc1OCC(=O)NCC(=O)OCc1ccccc1)NCC(=O)OCc1ccccc1	–	77

From ChEMBL document CHEMBL1177757, “C(2)-Symmetric azobenzene-amino acid conjugates and their inhibition of Subtilisin Kexin Isozyme-1” (Bioorg Med Chem Lett, 2010)
